Source: ChEMBL document CHEMBL1136692, “Pharmacokinetic optimization of 3-amino-6-chloropyrazinone acetamide thrombin inhibitors. Implementation of P3 pyridine N-oxides to deliver an orally bioavailable series containing P1 N-benzylamides” (Bioorg Med Chem Lett, 2003)

Columns and labels:
[1] = Partition coefficient (logP) of the compound; type: physicochemical; conditions: octanol/water
[2] = t1/2 in dog; type: ADME, organism-based, Canis lupus familiaris; conditions: in vivo
Procedure, shortened: (§1)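 Dog pharmacokinetics after oral dosing at 1 mg/kg, or at 0.7 or 0.5 mg/kg where footnoted. Cmax (µM) and oral half-life (h) from plasma levels.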

[3] = Maximum plasma concentration (Cmax) in dog at a dose of 1 mg/kg; type: ADME, organism-based, Canis lupus familiaris; parameters: dose 1 mg/kg; procedure, shortened: as §1
Homo sapiens [4] = species: Homo sapiens; test: Human microsome stabilities are reported as the ratio of the % remaining after a 1 hr incubation versus the internal standard thrombin inhibitor; type: functional; parameters: unit not given here
Homo sapiens [5] = species: Homo sapiens; test: Concentration required to double the activated partial thromboplastin time (aPPT) in human plasma; type: functional, cell-free
Procedure, shortened: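 Anticoagulant assay in human plasma. The value is the concentration of inhibitor that doubles the activated partial thromboplastin time (2×aPTT).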

Prothrombin = Prothrombin (Homo sapiens, UniProt P00734); test: Inhibitory activity against human thrombin
[6] = Compound was tested for percent protein binding (PB) in dog; type: ADME, organism-based, Canis lupus familiaris; conditions: read-out: PB (converted)
Procedure, shortened: (§2)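 Plasma protein binding given as percent free drug, measured in dog plasma and in human plasma.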

[7] = Compound was tested for percent protein binding (PB) in human; type: ADME; conditions: read-out: PB (converted); procedure, shortened: as §2
[8] = Vd in dog; type: ADME, organism-based, Canis lupus familiaris; conditions: in vivo
Procedure, shortened: (§3)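 Dog pharmacokinetics. Parameters are plasma clearance (mL/min/kg), volume of distribution (L/kg), iv half-life (h) and oral bioavailability F (%).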

[9] = Oral bioavailability in dog; type: ADME, organism-based, Canis lupus familiaris; conditions: in vivo; procedure, shortened: as §3
[10] = Plasma clearance (pharmacokinetic parameter) in dog was determined; type: ADME, organism-based, Canis lupus familiaris; conditions: read-out: Clp; procedure, shortened: as §3
[11] = Half life period after intravenous administration in dog; type: ADME, organism-based, Canis lupus familiaris; conditions: in vivo; procedure, shortened: as §3
[12] = Vd (1 mg/kg) was determined in dog (in vivo); type: ADME, organism-based, Canis lupus familiaris
Procedure, shortened: (§4)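 Plasma clearance and volume of distribution determined at a species-specific dose: 1 mg/kg for dog, 10 mg/kg for rat, 5 mg/kg for rhesus.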

[13] = Maximum plasma concentration (Cmax) in rhesus monkey(in vivo) at a dose of 5 mg/kg; type: ADME, organism-based; parameters: dose 5 mg/kg; conditions: cercopithecidae
Procedure, shortened: (§5)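 Maximum plasma concentration in rat (10 mg/kg) and in rhesus (5 mg/kg), each measured at the dose stated for its species.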

[14] = Plasma clearance (pharmacokinetic parameter) in dog (in vivo) at a dose of 1 mg/kg; type: ADME, organism-based, Canis lupus familiaris; parameters: dose 1 mg/kg; conditions: read-out: Clp; procedure, shortened: as §4
[15] = Plasma clearance (pharmacokinetic parameter) in rat (in vivo) at a dose of 10 mg/kg; type: ADME, organism-based; parameters: dose 10 mg/kg; conditions: read-out: Clp; procedure, shortened: as §4
[16] = Plasma clearance (pharmacokinetic parameter) in rhesus (in vivo) at a dose of 5 mg/kg; type: ADME, organism-based, Macaca mulatta; parameters: dose 5 mg/kg; conditions: rhesus monkey, read-out: Clp; procedure, shortened: as §4
[17] = Maximum plasma concentration (Cmax) in rat (in vivo) at a dose of 10 mg/kg; type: ADME, organism-based; parameters: dose 10 mg/kg; procedure, shortened: as §5
[18] = Half life period after intravenous administration (1 mg/kg) was determined in dog (in vivo); type: ADME, organism-based, Canis lupus familiaris
[19] = Maximum plasma concentration (Cmax) in dog (in vivo) at a dose of 1 mg/kg; type: ADME, organism-based, Canis lupus familiaris; parameters: dose 1 mg/kg; procedure, shortened: as §1
[20] = Oral bioavailability (10 mg/kg) was determined in rat; type: ADME, organism-based; conditions: in vivo
[21] = Half life period after intravenous administration (10 mg/kg) was determined in rat (in vivo); type: ADME, organism-based
[22] = Half life period after intravenous administration (5 mg/kg) was determined in rhesus (in vivo); type: ADME, organism-based, Macaca mulatta; conditions: rhesus monkey
[23] = Vd (10 mg/kg) was determined in rat (in vivo); type: ADME, organism-based; procedure, shortened: as §4
[24] = Vd (5 mg/kg) was determined in rhesus (in vivo); type: ADME, organism-based, Macaca mulatta; conditions: rhesus monkey; procedure, shortened: as §4
Rattus norvegicus [25] = test: […] activated partial thromboplastin time(APPT) after intravenous administration in rat model of FeCl3-induced carotid thrombosis; type: functional
Rattus norvegicus [26] = test: Thrombin time of occlusion after intravenous administration in rat model of FeCl3-induced carotid thrombosis; type: functional
Rattus norvegicus [27] = test: Time of occlusion after intravenous administration in rat model of FeCl3-induced carotid thrombosis; type: functional
Procedure, shortened: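 Rat carotid artery thrombosis induced with FeCl3. Compound given iv as a continuous infusion (µg/kg/min; vehicle 0.3% DMSO). Read-outs: incidence of occlusion, time to occlusion, thrombin time, aPTT (s) and plasma level (µM).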

[28] = Oral bioavailability (1 mg/kg) was determined in dog; conditions: in vivo
[29] = Oral bioavailability (5 mg/kg) was determined in rhesus; conditions: Macaca mulatta, rhesus monkey, in vivo
[30] = Maximum plasma concentration (Cmax) in dog at a dose of […] mg/kg; type: ADME, organism-based, Canis lupus familiaris

| Compound | logP [1] | half-life [2] | Cmax [3] | Ratio (Homo sapiens [4]) | Concentration (Homo sapiens [5]) | Ki (Prothrombin) | other results |
| --- | --- | --- | --- | --- | --- | --- | --- |
| O=C(Cn1c(Cl)cnc(NCC(F)(F)c2cccc[n+]2[O-])c1=O)NCc1ccccc1OC(F)(F)F | 2.34 | 3 h | 1670 nM | 0 | 0.81 µM | 2.4 nM |  |
| O=C(Cn1c(Cl)cnc(NCC(F)(F)c2cccc[n+]2[O-])c1=O)NCc1ncccc1F | 0.19 | 2.5 h | 1780 nM | 6.5 | 0.54 µM | 3.1 nM | fraction unbound [6]: 0.2; fraction unbound [7]: 0.3; Vd [8]: 1.13 L/kg; bioavailability [9]: 83%; clearance [10]: 4.91 mL/min/kg; half-life [11]: 2.9 h |
| COc1cccc(CNC(=O)Cn2c(Cl)cnc(NCC(F)(F)c3cccc[n+]3[O-])c2=O)c1 | 1.31 | 2.8 h | 1220 nM | 0.71 | 0.43 µM | 1.2 nM |  |
| O=C(Cn1c(Cl)cnc(NCC(F)(F)c2cccc[n+]2[O-])c1=O)NCc1ccccc1OC(F)F | 1.63 | 2.8 h | 2030 nM | 0 | 0.69 µM | 3 nM |  |
| O=C(Cn1c(Cl)cnc(NCC(F)(F)c2cccc[n+]2[O-])c1=O)NCc1ccc(F)c(Cl)c1 | 1.98 | 2.4 h | 420 nM | 0 | 0.78 µM | 3.6 nM |  |
| O=C(Cn1c(Cl)cnc(NCC(F)(F)c2cccc[n+]2[O-])c1=O)NCc1c(F)cccc1F | 1.23 | 6.2 h | 210 nM | 3.4 | 0.33 µM | 0.85 nM |  |
| O=C(Cn1c(Cl)cnc(NCC(F)(F)c2ccccn2)c1=O)NCc1ncccc1F [DPOC-4088] |  |  |  |  | 0.78 µM |  | fraction unbound [6]: 0.67; fraction unbound [7]: 0.86; Vd [8]: 0.62 L/kg; clearance [10]: 2.2 mL/min/kg; half-life [11]: 4.5 h |
| O=C(Cn1c(Cl)cnc(NCC(F)(F)c2cccc[n+]2[O-])c1=O)NCc1cc(Cl)ccc1F | Not Active | 2.1 h | 480 nM | 0 | 0.31 µM | 0.16 nM |  |
| O=C(Cn1c(Cl)cnc(NCC(F)(F)c2ccccn2)c1=O)NCc1ccccc1F |  |  | 17 nM |  | 1.24 µM | 4.8 nM |  |
| CCOc1ccccc1CNC(=O)Cn1c(Cl)cnc(NCC(F)(F)c2cccc[n+]2[O-])c1=O | 1.91 | 1.2 h | 770 nM | 0.08 | 0.87 µM | 5.2 nM |  |
| O=C(Cn1c(Cl)cnc(NCC(F)(F)c2cccc[n+]2[O-])c1=O)NCc1ccccc1F | 1.39 | 4.9 h | 3500 nM |  | 0.4 µM |  | Vd [12]: 0.49 L/kg; Cmax [13]: 1050 nM; clearance [14]: 1.55 mL/min/kg; clearance [15]: 43 mL/min/kg; clearance [16]: 19 mL/min/kg; Cmax [17]: 1940 nM; half-life [18]: 6.3 h; Cmax [19]: 3280 nM; bioavailability [20]: 52%; half-life [21]: 0.43 h; half-life [22]: 1.1 h; Vd [23]: 0.93 L/kg; Vd [24]: 1.5 L/kg; APTT (Rattus norvegicus [25]): 22.6 s; TT (Rattus norvegicus [26]): 59.3 s; TTO (Rattus norvegicus [27]): 15; bioavailability [28]: 40%; bioavailability [29]: 21% |
| COc1ccccc1CNC(=O)Cn1c(Cl)cnc(NCC(F)(F)c2cccc[n+]2[O-])c1=O | 1.36 | 3.8 h |  | 0.44 | 0.56 µM | 3 nM | Cmax ([30]; 0.5 mg/kg): 2480 nM |
| O=C(Cn1c(Cl)cnc(NCC(F)(F)c2cccc[n+]2[O-])c1=O)NCc1ccccc1C(F)(F)F | 2.24 | 3.7 h |  | 0.05 | 0.93 µM | 3.6 nM | Cmax ([30]; 0.5 mg/kg): 1430 nM |
| O=C(Cn1c(Cl)cnc(NCC(F)(F)c2cccc[n+]2[O-])c1=O)NCc1c(F)cccc1C(F)(F)F | 1.89 | 2.4 h |  | 0 | 0.88 µM | 1.3 nM | Cmax ([30]; 0.7 mg/kg): 70 nM |
| O=C(Cn1c(Cl)cnc(NCC(F)(F)c2cccc[n+]2[O-])c1=O)NCc1cccc(OC(F)F)c1 | 1.73 | 4.8 h | 120 nM | 0.54 | 0.97 µM | 7 nM |  |
| O=C(Cn1c(Cl)cnc(NCC(F)(F)c2cccc[n+]2[O-])c1=O)NCc1ccccc1 | 1.23 | 6.3 h | 3200 nM | 1.3 | 0.94 µM | 7 nM |  |
| O=C(Cn1c(Cl)cnc(NCC(F)(F)c2cccc[n+]2[O-])c1=O)NCc1c(F)ccc(F)c1F | 1.42 | 3.5 h | 1510 nM | 0.04 | 0.31 µM | 1.1 nM |  |
| O=C(Cn1c(Cl)cnc(NCC(F)(F)c2cccc[n+]2[O-])c1=O)NCc1cccc(F)c1 | Not Active | 4.1 h |  | 0.71 | 0.86 µM | 7.3 nM | Cmax ([30]; 0.5 mg/kg): 1370 nM |
| O=C(Cn1c(Cl)cnc(NCC(F)(F)c2cccc[n+]2[O-])c1=O)NCc1cccc(Cl)c1Cl | 2.14 | 2.5 h | 290 nM | 0.39 | 0.88 µM | 2 nM |  |
| Cc1ccccc1CNC(=O)Cn1c(Cl)cnc(NCC(F)(F)c2cccc[n+]2[O-])c1=O | 1.74 | 3.6 h | 1760 nM |  | 0.77 µM |  |  |
| O=C(Cn1c(Cl)cnc(NCC(F)(F)c2cccc[n+]2[O-])c1=O)NCc1ncccc1Cl | 0.75 | 5.5 h |  | 1.3 | 0.47 µM | 2.9 nM | fraction unbound [6]: 0.5; fraction unbound [7]: 0.59; Vd [8]: 1.17 L/kg; clearance [10]: 3.03 mL/min/kg; Cmax ([30]; 0.7 mg/kg): 1090 nM; half-life [11]: 6 h |
| O=C(Cn1c(Cl)cnc(NCC(F)(F)c2cccc[n+]2[O-])c1=O)NCc1cc(F)ccc1F | Not Active | 3.9 h | 2290 nM | 0.05 | 0.43 µM | 2.4 nM |  |
| O=C(Cn1c(Cl)cnc(NCC(F)(F)c2cccc[n+]2[O-])c1=O)NCc1cccc(Br)c1 | 2.11 | 3.6 h | 1010 nM | 0.14 | 0.28 µM | 0.19 nM |  |
| O=C(Cn1c(Cl)cnc(NCC(F)(F)c2cccc[n+]2[O-])c1=O)NCc1cccc(Cl)c1 | Not Active | 2.6 h |  | 0 | 0.23 µM | 0.26 nM | Cmax ([30]; 0.5 mg/kg): 1910 nM |
| O=C(Cn1c(Cl)cnc(NCC(F)(F)c2cccc[n+]2[O-])c1=O)NCc1cc(Cl)ccc1Cl | 2.61 | 2.1 h | 110 nM | 1.04 | 0.39 µM | 0.087 nM |  |
| O=C(Cn1c(Cl)cnc(NCC(F)(F)c2cccc[n+]2[O-])c1=O)NCc1ccccc1OCC(F)(F)F | 1.93 | 2.5 h | 2290 nM | 0 | 0.58 µM | 1.8 nM |  |
| O=C(Cn1c(Cl)cnc(NCC(F)(F)c2cccc[n+]2[O-])c1=O)NCc1cc(F)ccc1C(F)(F)F | 1.99 | 2.8 h | 990 nM | 0 | 0.63 µM | 1.7 nM |  |
| O=C(Cn1c(Cl)cnc(NCC(F)(F)c2cccc[n+]2[O-])c1=O)NCc1ccccc1Cl | 1.89 | 2.9 h | 700 nM | 0.15 | 0.54 µM | 2.5 nM |  |
| Cc1cccc(CNC(=O)Cn2c(Cl)cnc(NCC(F)(F)c3cccc[n+]3[O-])c2=O)c1 | 1.81 | 1.1 h | 2190 nM | 0.58 | 0.3 µM | 0.8 nM |  |
